A short description of data set [1]: Drug level in C57BL/6J mouse feces treated with [6]-shogaol at 200 mg/kg, po by HPLC-ECD analysis relative to control. Particulars: in vivo. Also noted: dose 200 mg/kg, route oral. The class given is ADME, organism-based. Summed up:
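Female C57BL/6J mice gavaged once with 200 mg/kg in corn oil, or corn oil alone (n = 5 each). 24-h feces collected in metabolic cages. Feces extracted by sonication 90 min in MeOH/H2O (50/50) + 0.1% acetic acid, centrifuged, diluted fivefold. Analysed by HPLC with electrochemical array detection (Gemini C18, phosphate/acetonitrile/THF gradient), compared against vehicle controls.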

Data set [2] is described as follows: Antioxidant activity assessed as DPPH radical scavenging activity. The class given is physicochemical.
Data set [3] in a line: Drug metabolism in human HCT116 cells assessed as retention time treated with 10 uM [6]-shogaol after 24 hrs by HPLC-ECD analysis. The note with it: hct-116, 24 h. The format is ADME, cell-based. In outline:
(§1)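 Cells (1.0 × 10⁶) attached 24 h in six-well plates, then exposed to 10 μM final in McCoy's 5A with 10% FBS. Extracted with equal volume acetonitrile, diluted 5-fold, analysed by HPLC with electrochemical detection.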

A short description of data set [4]: Drug level in human HCT116 cells treated with 10 uM [6]-shogaol after 24 hrs by HPLC-ECD analysis. The format is ADME, cell-based. The note with it: hct-116, 24 h. Summed up:
as §1

The values that follow come from ChEMBL document CHEMBL3526065, “Metabolism of [6]-shogaol in mice and in cancer cells” (Drug Metab Dispos, 2012).

For the compound `CCCCCC(CC(O)CCc1ccc(O)c(OC)c1)SC` (centres undefined), the Drug excretion entry in data set [1] is listed as “metabolite_detected”. For the compound `CCCCC[C@H](O)CC(=O)CCc1ccc(O)c(OC)c1` [GINGEROL], the IC50 in data set [2] worked out at 28 µM. Take `CCCCCC(CC(O)CCc1ccc(O)c(OC)c1)SCC(NC(C)=O)C(=O)O` (centres undefined): the Drug excretion entry in data set [1] was “metabolite_detected”. For `CCCCCC(CC(=O)CCc1ccc(O)c(OC)c1)SCC(NC(C)=O)C(=O)O` (centres undefined), the Drug excretion result in data set [1] is listed as “metabolite_detected”. Regarding `CCCCCC(CC(=O)CCc1ccc(O)c(OC)c1)SC[C@H](NC(=O)CC[C@H](N)C(=O)O)C(=O)NCC(=O)O` (some centres undefined), in data set [3], the Retention_time amounted to 14.5 min.

`CCCCCCCCC[C@H](O)CC(=O)CCc1ccc(O)c(OC)c1`: in data set [2], the IC50 came to 12 µM. Turning to `CCCCCC(CC(O)CCc1ccc(O)c(OC)c1)SCC(N)C(=O)NCC(=O)O` (centres undefined), in data set [1], the Drug excretion result is given as “metabolite_detected”. As for `CCCCC/C=C/C(O)CCc1ccc(O)c(OC)c1` (centres undefined), the Drug excretion entry in data set [1] is on record as “metabolite_detected”. Also, the Drug metabolism entry in data set [4] is recorded as “metabolite_detected”.
